Measured values reported in ChEMBL document CHEMBL1151763, “Identification of diarylsulfone sulfonamides as secreted frizzled related protein-1 (sFRP-1) inhibitors” (J Med Chem, 2008).
pEC50, pKd: −log10 of the molar value. In brackets after ≈: the same amount, converted by molar mass. Activity calls are given as the source filed them. No cut-off for these calls is given here.

Assays:
[1] = target: T1, Secreted frizzled-related protein 1 (Homo sapiens) (UniProt Q8N474); assay: Inhibition of human sFRP1 expressed in human U2OS assessed as fold induction in luciferase activity at 15 uM by TCF-luciferase reporter gene assay relative to control
T1 sequence (whole entry): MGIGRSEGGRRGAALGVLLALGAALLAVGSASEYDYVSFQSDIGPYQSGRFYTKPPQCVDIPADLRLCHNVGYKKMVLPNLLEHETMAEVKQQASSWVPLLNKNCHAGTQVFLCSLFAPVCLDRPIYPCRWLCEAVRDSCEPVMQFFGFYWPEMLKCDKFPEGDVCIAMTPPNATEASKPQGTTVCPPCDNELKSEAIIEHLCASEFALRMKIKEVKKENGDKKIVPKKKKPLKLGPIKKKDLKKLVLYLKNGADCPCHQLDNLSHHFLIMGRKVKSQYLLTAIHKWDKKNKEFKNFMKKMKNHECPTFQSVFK
How it was run: (§1)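 U2OS human osteosarcoma cells transfected with human sFRP-1, Wnt-3 and a TCF-luciferase reporter (canonical Wnt read-out). Inhibitor tested at 15 µM or 30 µM. Luciferase signal without inhibitor set at 1; fold induction measured in quadruplicate.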

[2] = target: T1, Secreted frizzled-related protein 1 (Homo sapiens); assay: Inhibition of human sFRP1 expressed in human U2OS assessed as fold induction in luciferase activity at 30 uM by TCF-luciferase reporter gene assay relative to control; how it was run: as §1
[3] = Metabolic stability in rat microsomes assessed as half life; assay type: ADME, Microsome
CYP2D6 = CYP2D6 (Homo sapiens, UniProt P10635); assay: Inhibition of CYP2D6 at 3 uM; assay type: ADME
[4] = Metabolic stability in human microsomes assessed as half life; assay type: ADME, Microsome
[5] = target: T2, Secreted frizzled-related protein 1 (Homo sapiens, UniProt Q8N474); assay: Inhibition of human sFRP1 expressed in human U2OS assessed as luciferase activity by TCF-luciferase reporter gene assay
T2 sequence (Q8N474 whole entry): T1 sequence (whole entry)
How it was run: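 Cell-based functional assay in U2OS human osteosarcoma cells transfected with human sFRP-1, Wnt-3 and a TCF-luciferase reporter gene measuring canonical Wnt pathway activation; EC50 derived from luciferase signal.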

CYP3A4 = CYP3A4 (Homo sapiens, UniProt P08684); assay: Inhibition of CYP3A4 at 3 uM; assay type: ADME
[6] = Aqueous solubility at pH 7.4; assay type: physicochemical; settings: buffer
CYP2C9 = CYP2C9 (Homo sapiens, UniProt P11712); assay: Inhibition of CYP2C9 at 3 uM; assay type: ADME
[7] = target: T2, Secreted frizzled-related protein 1; assay: Binding affinity to human sFRP1 by fluorescence spectroscopy
How it was run: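 Binding constant (K_D) taken from changes in intrinsic tryptophan fluorescence of sFRP-1 on inhibitor binding; excitation 295 nm, emission 340 nm. Stoichiometry of binding also determined.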

Mus musculus = organism: Mus musculus; assay: Increase in bone formation in mouse calvaria assessed as number of osteoblast on bone surface at 5 uM after 7 days relative to control; assay type: functional
[8] = Increase in bone formation in mouse calvaria assessed as increase in bone area at 5 uM after 7 days relative to control; assay type: functional

Sequence of CYP2C9 (P11712 whole entry): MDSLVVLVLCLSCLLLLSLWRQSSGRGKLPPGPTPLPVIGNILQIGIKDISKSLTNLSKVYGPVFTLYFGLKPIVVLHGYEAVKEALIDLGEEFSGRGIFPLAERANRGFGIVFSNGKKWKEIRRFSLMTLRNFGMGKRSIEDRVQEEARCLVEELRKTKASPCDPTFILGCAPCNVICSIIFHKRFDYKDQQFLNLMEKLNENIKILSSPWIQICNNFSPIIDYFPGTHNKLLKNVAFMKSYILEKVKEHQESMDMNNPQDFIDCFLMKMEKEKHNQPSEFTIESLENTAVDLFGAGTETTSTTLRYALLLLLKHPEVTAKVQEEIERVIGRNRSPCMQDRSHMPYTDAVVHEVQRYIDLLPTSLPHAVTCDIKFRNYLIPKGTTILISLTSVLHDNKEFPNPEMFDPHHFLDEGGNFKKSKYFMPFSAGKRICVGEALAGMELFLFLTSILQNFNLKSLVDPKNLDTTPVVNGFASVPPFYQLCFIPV
Sequence of CYP3A4 (P08684 whole entry): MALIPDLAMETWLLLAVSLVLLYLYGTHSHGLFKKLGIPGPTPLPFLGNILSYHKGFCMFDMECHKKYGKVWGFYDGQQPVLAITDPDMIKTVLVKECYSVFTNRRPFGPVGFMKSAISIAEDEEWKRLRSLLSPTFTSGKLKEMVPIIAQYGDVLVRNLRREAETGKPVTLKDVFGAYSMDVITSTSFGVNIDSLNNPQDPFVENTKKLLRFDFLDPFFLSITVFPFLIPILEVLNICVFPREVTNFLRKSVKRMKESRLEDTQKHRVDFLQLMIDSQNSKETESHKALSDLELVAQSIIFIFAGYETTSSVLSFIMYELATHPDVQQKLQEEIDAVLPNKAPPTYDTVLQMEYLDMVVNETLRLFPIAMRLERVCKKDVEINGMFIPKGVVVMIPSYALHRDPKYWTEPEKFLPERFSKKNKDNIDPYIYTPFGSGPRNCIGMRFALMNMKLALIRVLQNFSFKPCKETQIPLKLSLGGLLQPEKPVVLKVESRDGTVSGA
Sequence of CYP2D6 (P10635 whole entry): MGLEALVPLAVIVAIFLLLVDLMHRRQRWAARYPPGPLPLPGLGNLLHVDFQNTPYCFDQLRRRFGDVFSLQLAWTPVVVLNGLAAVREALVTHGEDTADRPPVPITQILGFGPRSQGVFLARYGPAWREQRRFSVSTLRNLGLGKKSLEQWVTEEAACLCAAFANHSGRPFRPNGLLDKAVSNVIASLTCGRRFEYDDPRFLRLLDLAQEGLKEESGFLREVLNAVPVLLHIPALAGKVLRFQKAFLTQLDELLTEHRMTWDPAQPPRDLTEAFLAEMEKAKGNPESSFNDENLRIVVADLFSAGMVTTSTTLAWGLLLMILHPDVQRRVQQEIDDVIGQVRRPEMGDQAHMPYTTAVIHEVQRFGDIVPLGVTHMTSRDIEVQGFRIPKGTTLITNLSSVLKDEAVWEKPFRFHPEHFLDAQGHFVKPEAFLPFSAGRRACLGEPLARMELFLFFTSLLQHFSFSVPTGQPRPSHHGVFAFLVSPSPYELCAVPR

| fold change (FC) [1] | half-life [3] | inhibition at 3 µM (CYP2D6) | pEC50 [5] | inhibition at 3 µM (CYP3A4) | solubility [6] | inhibition at 3 µM (CYP2C9) | Compound | further results |
| --- | --- | --- | --- | --- | --- | --- | --- | --- |
| 2.7 | – | – | – | – | – | – | Cc1ccc(S(=O)(=O)c2ccc(F)cc2)cc1S(=O)(=O)NCCc1ccccc1 | – |
| 1.5 | – | – | – | – | – | – | COc1ccc(S(=O)(=O)c2ccccc2)cc1S(=O)(=O)NCCc1ccccc1 | – |
| – | – | – | – | – | – | – | Cc1ccc(S(=O)(=O)c2ccc(Cl)cc2)cc1S(=O)(=O)Nc1ccccc1 | fold change (FC) [2]: 1 |
| 3.3 | 12 min | 9% | 5.90 | 43% | 26 µg/mL (≈ 63.3 µM) | 14% | CCc1ccc(S(=O)(=O)c2ccccc2)cc1S(=O)(=O)NCCCN(C)C | half-life [4]: 26.7 min |
| < 1 | – | – | – | – | – | – | Cc1ccc(S(=O)(=O)c2ccccc2)cc1S(=O)(=O)N(C)CCc1ccccc1 | – |
| 2.2 | – | – | – | – | – | – | Cc1ccc(S(=O)(=O)c2ccc(C)c(S(=O)(=O)NCCc3ccccc3)c2)cc1 | – |
| – | – | – | – | – | – | – | Cc1ccc(S(=O)(=O)c2ccccc2)cc1S(=O)(=O)NCc1ccccc1 | fold change (FC) [2]: < 1 |
| 2.5 | 5 min | 12% | 5.41 | 70% | 1 µg/mL (≈ 2.41 µM) | 41% | Cc1ccc(S(=O)(=O)c2ccccc2)cc1S(=O)(=O)NCCc1ccccc1 | pKd [7]: 6.46 |
| 3 | 1 min | 11% | 5.16 | 96% | 1 µg/mL (≈ 2.04 µM) | 84% | CCc1ccc(S(=O)(=O)c2ccccc2)cc1S(=O)(=O)NCCc1ccc(OC)c(OC)c1 | Activity (Mus musculus): Active; Activity [8]: 50% |
| 3.3 | – | – | – | – | – | – | CCc1ccc(S(=O)(=O)c2ccccc2)cc1S(=O)(=O)NCCc1ccccc1 | – |
| < 1 | – | – | – | – | – | – | O=S(=O)(NCCc1ccccc1)c1cccc(S(=O)(=O)c2ccccc2)c1 | – |
| 1.3 | – | – | – | – | – | – | Cc1ccc(S(=O)(=O)c2ccccc2)cc1S(=O)(=O)NCCCc1ccccc1 | – |
| 4.2 | 16 min | 25% | 5.05 | 78% | > 100 µg/mL | 25% | CCc1ccc(S(=O)(=O)c2ccccc2)cc1S(=O)(=O)NCCCN1CCCC1 | – |
